From ChEMBL document CHEMBL1121468, “Synthesis and blood pressure lowering activity of 3-(substituted-amino)-1,2,4-benzothiadiazine 1-oxide derivatives” (1980) come the findings set out here.

Each structure is given as a SMILES string. Activity calls are given as the source filed them. No cut-off for these calls is given here.

The subject of assay [1] is Rattus norvegicus. The assay can be described thus: Percentage blood pressure lowering in spontaneously hypertensive rats within 3 hr of intraperitoneal administration at 50 mg/kg. It counts as functional. In outline: (§1)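 Male Wistar/Kyoto SHR, about 6 months old, 300–400 g, housed four per cage with chow and water ad libitum. Drug given ip as a suspension in saline with 2% Emulphor EL-620. Systolic pressure was measured indirectly, mostly with photoelectric sensors at 25 °C, and earlier by a modified Friedman–Freed method with 30–45 s warming at 32 °C. Reported value: maximum % lowering within 3 h, mean ± SE.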

For assay [2], the system named is Oryctolagus cuniculus. Briefly: Minimum effective dose level to give significant blood pressure lowering effect in normotensive rabbits after administering intravenously. The format is functional. As to conditions: iv; for minimal effective dose: read-out: MED. In outline: (§2)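 Conscious rabbits held in a stock. After 30 min, a 30-min control recording was taken, then drug was given into an ear vein and recording continued for 120 min. Mean arterial pressure (electrically damped) and heart rate were averaged at 10-min intervals over 120 min. The dose was adjusted to the minimum giving p < 0.05 lowering; in practice a ≥10 mmHg mean fall was significant. Vehicle: saline with 2% Emulphor EL-620.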

Assay [3] deals with Rattus norvegicus. The assay can be described thus: Percentage blood pressure lowering in spontaneously hypertensive rats within 3 hr of intraperitoneal administration at 50 mg/kg; Not statistically significant. It counts as functional. In outline:
as §1

The subject of assay [4] is Rattus norvegicus. Briefly: Percentage blood pressure lowering in spontaneously hypertensive rats within 3 hr of intraperitoneal administration at 0.5 mg/kg. It counts as functional. In outline: as §1
In assay [5] the test system is Rattus norvegicus. The assay can be described thus: Percentage blood pressure lowering in spontaneously hypertensive rats within 3 hr of intraperitoneal administration at 20 mg/kg; Not statistically significant. It counts as functional. In outline: as §1
In assay [6] the test system is Rattus norvegicus. The assay can be described thus: Percentage blood pressure lowering in spontaneously hypertensive rats within 3 hr of intraperitoneal administration at 5 mg/kg. It counts as functional. In outline:
as §1

Assay [7] relates to Oryctolagus cuniculus. Briefly: Minimum effective dose level to give significant blood pressure lowering effect in normotensive rabbits after administering intravenously; NA denotes not active at 2.5 mg/kg. It counts as functional, organism-based. Also noted: dose 2.5 mg/kg. In outline:
as §2

For assay [8], the system named is Rattus norvegicus. Briefly: Percentage blood pressure lowering in spontaneously hypertensive rats within 3 hr of intraperitoneal administration at 2 mg/kg. The format is functional. In outline:
as §1

Assay [9] concerns Oryctolagus cuniculus. The assay can be described thus: Mean blood pressure lowering in normotensive rabbits over 2 h of intravenous administration at 0.008 mg/kg.
For assay [10], the system named is Oryctolagus cuniculus. Briefly: Mean blood pressure lowering in normotensive rabbits over 2 hr of intravenous administration at 0.125 mg/kg.
Assay [11] has as its system Rattus norvegicus. Briefly: Percentage blood pressure lowering in spontaneously hypertensive rats within 3 hr of intraperitoneal administration at 10 mg/kg. It counts as functional. In outline:
as §1

For assay [12], the system named is Rattus norvegicus. The assay can be described thus: Percentage blood pressure lowering in spontaneously hypertensive rats within 3 hr of intraperitoneal administration at 20 mg/kg. It counts as functional. In outline:
as §1

Assay [13] concerns Rattus norvegicus. The assay can be described thus: Percentage blood pressure lowering in spontaneously hypertensive rats within 3 hr of intraperitoneal administration at 25 mg/kg. It counts as functional. In outline: as §1
Assay [14] concerns Rattus norvegicus. The assay can be described thus: Percentage blood pressure lowering in spontaneously hypertensive rats within 3 hr of intraperitoneal administration at 1.0 mg/kg. The format is functional. In outline: as §1

Take `COc1cc2c(cc1OC)S(C)(=O)=NC(N1CCC(O)(c3ccccc3)CC1)=N2.Cl` (configuration not stated): in [1], the BP decrease came to 21.4%.

Turning to `COc1cc2c(cc1OC)S(C)(=O)=NC(N1CCC(c3ccccc3)CC1)=N2.Cl` (configuration not stated), the BP decrease in [1] is on record as 30.2%. Besides, the minimal effective dose in [2] came to 0.16 mg/kg.

On to `COc1cc2c(cc1OC)S(C)(=O)=NC(N1CCC(n3c(O)nc4ccccc43)CC1)=N2.Cl` (configuration not stated), for which the BP decrease in assay [1] is listed as 22.5%. Further, in assay [2], the minimal effective dose is 2.5 mg/kg.

`CNC1=Nc2cc(OC)c(OC)cc2S(C)(=O)=N1.Cl` (configuration not stated): the BP decrease in assay [3] was 11.3%. Moreover, the minimal effective dose in [2] is 0.16 mg/kg.

As to `COc1cc2c(cc1OC)S(C)(=O)=NC(N1CCN(C)CC1)=N2.Cl.Cl` (configuration not stated), the BP decrease in [1] worked out at 19.7%. In addition, the minimal effective dose in assay [2] came to 5 mg/kg.

For `COc1cc2c(cc1OC)S(C)(=O)=NC(N1CCCCC1)=N2.Cl` (configuration not stated), the BP decrease in assay [3] is given as 17.1%. Moreover, the minimal effective dose in assay [2] was determined as 1.25 mg/kg.

As for `COc1cc2nc(N3CCN(C(=O)c4ccco4)CC3)nc(N)c2cc1OC.Cl` [PRAZOSIN HYDROCHLORIDE], the BP decrease in assay [4] amounted to 14.7%. Also, the MED in [2] was found to be 0.025 mg/kg.

On to `COc1cc2c(cc1OC)S(C)(=O)=NC(NCc1ccccc1)=N2.Cl` (configuration not stated), for which the BP decrease in [1] came to 28.9%. In [2], the minimal effective dose came to 1.25 mg/kg.

As to `COc1cc2c(cc1OC)S(C)(=O)=NC(Nc1ccccc1)=N2.Cl` (configuration not stated), the BP decrease in [1] was found to be 19.9%. Besides, the minimal effective dose in [2] is 1 mg/kg.

On to `COc1cc2c(cc1OC)S(C)(=O)=NC(N1CCCN(C(=O)c3ccco3)CC1)=N2.Cl` (configuration not stated), for which the BP decrease in assay [5] was -1%. In assay [2], the minimal effective dose was found to be 1.25 mg/kg.

Take `COc1cc2c(cc1OC)S(C)(=O)=NC(NC(C)C)=N2.Cl` (configuration not stated): the BP decrease in assay [1] amounted to 17.7%. Moreover, the minimal effective dose in assay [2] is 2.5 mg/kg.

For the compound `COc1cc2c(c(OC)c1OC)S(C)(=O)=NC(N1CCN(C(=O)c3ccco3)CC1)=N2.Cl` (configuration not stated), the BP decrease in assay [1] turned out to be 20.6%. Further, in [2], the minimal effective dose is 0.04 mg/kg.

For `COc1cc2c(cc1OC)S(C)(=O)=NC(N1CCC(O)CC1)=N2.Cl` (configuration not stated), in assay [6], the BP decrease was determined as 56.9%. Also, the minimal effective dose in [2] came out at 0.625 mg/kg.

Consider `CS1(=O)=NC(N2CCN(C(=O)c3ccco3)CC2)=Nc2cc3c(cc21)OCO3.Cl` (configuration not stated), for which, in assay [1], the BP decrease is given as 18.2%. Moreover, the BP decrease entry in [7] was “inactive”.

`CCN(CC)C1=Nc2cc(OC)c(OC)cc2S(C)(=O)=N1.Cl` (configuration not stated): the BP decrease in [8] was 37.3%. In assay [2], the minimal effective dose was 0.04 mg/kg.

Turning to `COc1cc2c(cc1OC)S(C)(=O)=NC(N1CCN(Cc3ccccc3)CC1)=N2.Cl.Cl` (configuration not stated), the BP decrease in assay [1] worked out at 32.9%. Moreover, in assay [2], the minimal effective dose worked out at 2.5 mg/kg.

As to `COc1cc2c(cc1OC)S(C)(=O)=NC(N1CCN(C(=O)c3ccco3)CC1)=N2.Cl` (configuration not stated), the figures for the BP decrease in [9], in [4] and in assay [10] were 11.9 mmHg, 28.8% and 24.8 mmHg, respectively.

Turning to `COc1cc2c(cc1OC)S(=O)(C(C)C)=NC(N1CCN(C(=O)c3ccco3)CC1)=N2.Cl` (configuration not stated), the BP decrease in assay [1] is 34.3%.

`COc1cc2c(cc1OC)S(C)(=O)=NC(N1CCC(C(O)c3ccccc3)CC1)=N2.Cl` (configuration not stated): in assay [11], the BP decrease is reported as 40.9%. Besides, the minimal effective dose in [2] was 0.008 mg/kg.

Regarding `CCOc1cc2c(cc1OCC)S(C)(=O)=NC(N1CCN(C(=O)c3ccco3)CC1)=N2.Cl` (configuration not stated), the BP decrease in [1] is 16.4%. Moreover, the minimal effective dose in assay [2] was 2.5 mg/kg.

For `COc1cc2c(cc1OC)S(=O)(c1ccccc1)=NC(N1CCN(C(=O)c3ccco3)CC1)=N2.Cl` (configuration not stated), the BP decrease in assay [1] is 26.1%. The minimal effective dose in assay [2] was 1.25 mg/kg.

For `COc1cc2c(cc1OC)S(C)(=O)=NC(N1CCC(OC(C)=O)CC1)=N2.Cl` (configuration not stated), the minimal effective dose in assay [2] turned out to be 0.25 mg/kg. For the same compound, the BP decrease in [12] stood at 43%.

Take `COc1cc2c(cc1OC)S(C)(=O)=NC(N1CCN(c3ccccc3)CC1)=N2.Cl.Cl` (configuration not stated): in assay [2], the minimal effective dose is 0.625 mg/kg. For the same compound, in assay [13], the BP decrease came to 30.8%.

Take `COc1cc2c(cc1OC)S(C)(=O)=NC(N1CCC(C(=O)c3ccccc3)CC1)=N2.Cl` (configuration not stated): the BP decrease in assay [8] was 25.8%.

As for `COc1cc2c(cc1OC)S(C)(=O)=NC(N1CCN(C(=O)c3ccccc3)CC1)=N2.Cl` (configuration not stated), in [1], the BP decrease stood at 25.5%. In assay [2], the minimal effective dose is 0.312 mg/kg.

With `COc1cc2c(cc1OC)S(C)(=O)=NC(N1CCNCC1)=N2.Cl.Cl` (configuration not stated), the BP decrease in assay [3] was found to be 9.1%. In addition, in assay [2], the minimal effective dose was 10 mg/kg.

On to `COc1cc2c(cc1OC)S(C)(=O)=NC(N1CCC(C#N)(c3ccccc3)CC1)=N2.Cl` (configuration not stated), for which the BP decrease in assay [3] turned out to be 1.6%.

For the compound `CCS1(=O)=NC(N2CCN(C(=O)c3ccco3)CC2)=Nc2cc(OC)c(OC)cc21.Cl` (configuration not stated), in assay [1], the BP decrease is 18.2%. Also, the minimal effective dose in [2] is 2.5 mg/kg.

`COc1cc2c(cc1OC)S(C)(=O)=NC(N(C)C)=N2.Cl` (configuration not stated): in assay [1], the BP decrease is listed as 24.8%. In assay [2], the minimal effective dose stood at 0.125 mg/kg.

As for `COc1cc2c(cc1OC)S(C)(=O)=NC(N1CCN(C(=O)c3nnc(SC)o3)CC1)=N2.Cl` (configuration not stated), the BP decrease in assay [14] is 14%. The minimal effective dose in [2] came to 0.2 mg/kg.
